Measurements published in paper PMC5434479 (Inorganic Chemistry, 2017).
Where two headings read alike, the source gives them in different places.

What was measured:
[1] = system: human promyelocytic leukemia (HL60) cells; experiment: MTS antiproliferation assay, HL60 cells; format: cell-based; conditions: for IC50: read-out: IC50 ± SE; for cell viability: HL60, 1 μM; for cell viability / inhibition of HL60 cell proliferation (in words): 72 h; for inhibition of HL60 cell proliferation (in words): HL60, 10 μM
Outline: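 HL60 cells were kept in RPMI 1640 with 10% FCS, 2 mM L-glutamine and penicillin/streptomycin at 37 °C, 5% CO2, and seeded at 3 × 10^4 per 100 μL. Compound predissolved in DMSO was diluted 100-fold into wells (1% DMSO final). Wells received 10 or 1 μM, or a concentration series, in triplicate for 72 h. MTS reagent was added for 4 h, then absorbance read at 490 nm. Screening data were averaged over three experiments; IC50 calculated.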

[2] = system: human fetal lung fibroblast (MRC-5) cells; experiment: MTS antiproliferation assay, MRC-5 healthy fibroblasts; format: cell-based; conditions: for IC50: read-out: IC50 ± SE; for times less toxic toward healthy fibroblasts (MRC-5) than toward HL60 and MCF-7: MRC-5 versus HL60 and MCF-7
Outline: (§1)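 Culture was at 37 °C, 5% CO2: A549 in RPMI 1640, MCF-7 and MRC-5 in DMEM, each with 10% FCS, 2 mM L-glutamine and penicillin/streptomycin. Seeding per 100 μL was 8 × 10^3 (A549, MCF-7) or 2 × 10^3 (MRC-5). Compound in DMSO was diluted 100-fold into wells (1% DMSO final), tested at several concentrations in triplicate for 72 h. MTS reagent was added for 4 h, then A490 read; IC50 calculated.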

[3] = system: human lung adenocarcinoma epithelial (A549) cells; experiment: MTS antiproliferation assay, A549 cells; format: cell-based; conditions: for IC50: read-out: IC50 ± SE
Outline: as §1

[4] = system: human breast adenocarcinoma (MCF-7) cells; experiment: MTS antiproliferation assay, MCF-7 cells; format: cell-based; conditions: for IC50: read-out: IC50 ± SE
Outline: as §1

[5] = system: i-motif-forming sequence from the promoter region of the oncogene hif-1α; experiment: FRET DNA-melting assay, hif-1α i-motif; format: binding; conditions: hif-1α i-motif 0.2 μM, 50 equiv (10 μM), pH 7.2
Outline: (§2)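 FAM/TAMRA-labelled oligonucleotides were annealed in 10 mM sodium cacodylate with 100 mM NaCl. Buffer was pH 5.5 and 6.0 for hTeloC and pH 7.2 for hif-1α, hTeloG and duplex. Final DNA was 0.2 μM, with compound added at 1:10 by volume. DMSO-matched DNA controls ran in each run. Melting curves were recorded by real-time PCR machine, excitation 470 nm and detection 510 nm. Mean and SD of three experiments.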

double-stranded DNA = experiment: FRET DNA-melting assay, double-stranded DNA; format: binding; conditions: double-stranded DNA 0.2 μM, 50 equiv (10 μM), pH 7.2
Outline: as §2

[6] = system: G-quadruplex-forming sequence from the human telomere (hTeloG); experiment: FRET DNA-melting assay, hTeloG; format: binding; conditions: hTeloG G-quadruplex 0.2 μM, 50 equiv (10 μM), pH 7.2
Outline: as §2

[7] = system: human telomeric i-motif sequence (hTeloC); experiment: FRET DNA-melting assay, hTeloC; format: binding; conditions: pH 5.5 and pH 6.0; for interaction in preliminary screening (in words): hTeloC i-motif 0.2 μM, 50 equiv (10 μM); for stabilization of telomeric i-motif, pH 6.0 versus pH 5.5 (in words): hTeloC
Outline: as §2

[8] = molecular target: MDM2–p53 interaction (human MDM2 protein, residues 17–125) (Homo sapiens, UniProt Q00987); experiment: Fluorescence polarization assay of MDM2–p53 interaction; format: binding; conditions: for disruption of MDM2–p53 interaction in screening (in words): 100 μM
Chain of MDM2–p53 interaction (human MDM2 protein, residues 17–125) (Q00987 17-125): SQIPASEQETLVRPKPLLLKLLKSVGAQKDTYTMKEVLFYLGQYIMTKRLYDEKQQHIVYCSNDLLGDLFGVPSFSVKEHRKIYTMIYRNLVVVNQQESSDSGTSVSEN
Outline: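 Compound in DMSO was added at 1:10. Positive control was wild-type p53 peptide (15–27) at 400 μM final, negative control DMSO, each in triplicate. Plates were incubated 30 min at room temperature and read by polarisation at 490/520 nm, with total fluorescence checked. IC50 came from log(inhibitor) versus response, variable slope.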

A549 cells = experiment: Cellular uptake, gold content by ICP-MS, A549 cells; format: cell-based, human; conditions: A549, 10 μM, 6 h
MCF-7 cells = experiment: Cellular uptake, gold content by ICP-MS, MCF-7 cells; format: cell-based, human; conditions: MCF-7, 1 μM, 6 h
MDM2 = MDM2 (Homo sapiens, UniProt Q00987); experiment: STD NMR binding to MDM2; conditions: 13.5 μM MDM2, 500 μM compound, 1% DMSO-d6, 25 °C
Chain of MDM2 (Q00987 whole entry): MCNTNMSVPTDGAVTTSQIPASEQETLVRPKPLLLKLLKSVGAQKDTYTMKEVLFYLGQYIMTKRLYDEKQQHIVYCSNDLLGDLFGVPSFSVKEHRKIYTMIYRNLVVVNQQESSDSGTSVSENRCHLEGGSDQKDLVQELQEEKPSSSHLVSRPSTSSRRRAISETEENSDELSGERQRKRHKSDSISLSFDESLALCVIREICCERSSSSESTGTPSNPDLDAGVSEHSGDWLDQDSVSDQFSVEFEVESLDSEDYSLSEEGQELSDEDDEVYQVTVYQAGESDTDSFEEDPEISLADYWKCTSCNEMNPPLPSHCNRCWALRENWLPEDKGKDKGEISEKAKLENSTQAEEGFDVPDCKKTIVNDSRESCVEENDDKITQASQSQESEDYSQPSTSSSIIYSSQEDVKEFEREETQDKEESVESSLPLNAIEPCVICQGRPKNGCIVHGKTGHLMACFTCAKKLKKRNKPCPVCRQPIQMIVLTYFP
Outline: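 STD NMR at 800 MHz used a pseudo-2D sequence with spoil pulses. Protein was saturated by cascades of 49 ms Gaussian pulses, 1 ms apart, on-resonance at 0 ppm and off-resonance at 40 ppm. Saturation lasted 4 s for binding detection and 0.5 s for epitope mapping, 1024 scans each. Blank runs without protein were done. Epitope values were normalised to the most intense proton as 100%.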

[9] = Reaction with glutathione monitored by 1H NMR; format: physicochemical; conditions: equimolar GSH (10 mM) in DMSO-d6, room temperature, 6 days

Compound: Nc1nc2nc[nH]c2c(=S)[nH]1 [Compound 6-TG, 6-thioguanine, reference compound]
- IC50 ([1]; Homo sapiens, HL-60, 72 h): 0.98 ± 0.07 µM
- IC50 ([2]; Homo sapiens, MRC5, 72 h): > 50 µM
- IC50 ± SE ([2]; MRC-5, 72 h incubation, MTS): nontoxic
- IC50 ([3]; Homo sapiens, A549, 72 h): > 50 µM
- IC50 ([4]; Homo sapiens, MCF7, 72 h): 0.42 ± 0.13 µM

Compound: N.N.[Cl][Pt][Cl] [cisplatin, cis-diamminedichloroplatinum(II), reference compound]
- IC50 ([1]; HL60, 72 h incubation, MTS): 3.7 ± 0.25 µM
- IC50 ([2]; MRC-5, 72 h incubation, MTS): 10.7 ± 3 µM
- IC50 ([3]; A549, 72 h incubation, MTS): 33.7 ± 3.7 µM
- IC50 ([4]; MCF-7, 72 h incubation, MTS): 21.2 ± 3.9 µM

Compound: (C^N^pz^N)Au(6-thioguanine) [Compound 4]
- cell viability [1]: 60%
- inhibition of HL60 cell proliferation (in words) [1]: completely inhibited cell proliferation
- IC50 ([1]; HL60, 72 h incubation, MTS): 0.9 ± 0.22 µM
- IC50 ([2]; MRC-5, 72 h incubation, MTS): 4.3 ± 0.7 µM
- interaction in preliminary screening (in words) [5]: did not show any interaction
- interaction in preliminary screening (in words) (double-stranded DNA): did not show any interaction
- IC50 ([3]; A549, 72 h incubation, MTS): 29 ± 1.8 µM
- interaction in preliminary screening (in words) [6]: did not show any interaction
- interaction in preliminary screening (in words) [7]: did not show any interaction
- IC50 ([4]; MCF-7, 72 h incubation, MTS): 0.78 ± 0.11 µM

Compound: [(C^N^pz^N)Au(1,3,7,9-tetramethylxanthin-8-ylidene)]BF4 [Compound 3]
- cell viability [1]: nontoxic
- inhibition of HL60 cell proliferation (in words) [1]: completely inhibited cell proliferation
- IC50 ([1]; HL60, 72 h incubation, MTS): 4.05 ± 0.43 µM
- disruption of MDM2–p53 interaction in screening (in words) [8]: only compounds 1 and 2 appeared to disrupt
- times less toxic toward healthy fibroblasts (MRC-5) than toward HL60 and MCF-7 [2]: 2–4
- IC50 ([2]; MRC-5, 72 h incubation, MTS): 17.6 ± 1.9 µM
- cell uptake (in words) (A549 cells): poorly taken up
- interaction in preliminary screening (in words) [5]: good interactions
- cell uptake (in words) (MCF-7 cells): poorly taken up
- IC50 ([3]; A549, 72 h incubation, MTS): > 50 µM
- interaction in preliminary screening (in words) [6]: good interactions
- interaction in preliminary screening (in words) [7]: good interactions
- stabilization of telomeric i-motif, pH 6.0 versus pH 5.5 (in words) [7]: does not show any particular difference
- IC50 ([4]; MCF-7, 72 h incubation, MTS): 7.9 ± 0.13 µM

Compound: [(C^N^pz^N)Au(1,3-dimethylbenzimidazol-2-ylidene)]PF6 [Compound 2]
- cell viability [1]: 22%
- inhibition of HL60 cell proliferation (in words) [1]: completely inhibited cell proliferation
- IC50 ([1]; HL60, 72 h incubation, MTS): 0.31 ± 0.15 µM
- IC50 ([8]; 10 nM HDM2 and tagged peptide, pH 7.4): 31.1 ± 1.1 µM
- disruption of MDM2–p53 interaction in screening (in words) [8]: appeared to disrupt the MDM2–p53 interaction
- times less toxic toward healthy fibroblasts (MRC-5) than toward HL60 and MCF-7 [2]: 2–4
- IC50 ([2]; MRC-5, 72 h incubation, MTS): 1.4 ± 0.4 µM
- binding to MDM2 in solution (in words) (MDM2): clearly confirmed the binding
- cell uptake (in words) (A549 cells): much higher uptake
- intracellular gold concentration, times higher than that of 1 (A549 cells): ~4
- intracellular gold concentration, times higher than that of 3 (A549 cells): ~11
- stability toward GSH [9]: high stability
- interaction in preliminary screening (in words) [5]: good interactions
- cell uptake (in words) (MCF-7 cells): highest concentrations
- times more toxic than cisplatin ([3]; A549, ratio of IC50 values): 4
- toxicity relative to (benzimidazolylidene)AuCl ([3]; A549, comparator value ref 25b): more than twice as toxic
- IC50 ([3]; A549, 72 h incubation, MTS): 7.8 ± 1.3 µM
- interaction in preliminary screening (in words) [6]: good interactions
- interaction in preliminary screening (in words) [7]: good interactions
- stabilization of telomeric i-motif, pH 6.0 versus pH 5.5 (in words) [7]: stabilize the telomeric i-motif structure at pH 6.0 more efficiently than at pH 5.5
- times more potent than 3 ([4]; MCF-7, ratio of IC50 values): up to 14
- times more toxic than (benzimidazolylidene)AuCl ([4]; MCF-7, comparator value ref 44): more than 10
- IC50 ([4]; MCF-7, 72 h incubation, MTS): 0.56 ± 0.02 µM
